Active and inactive are the calls of the source. The calls are words filed in the database; no cut-off is given here.
Assays:
[1] = target: Cannabinoid receptor 2 (Mus musculus) (UniProt P47936); experiment: Agonist activity at CB2R in LPS induced mouse BV2 cells assessed as IL-1beta secretion at 10 uM preincubated for 30 mins followed by LPS stimulation for 4 hrs by ELISA (reference value: 734.3 +/-35.1%); assay type: cell-based; details: BV-2, filed as agonist, time 270.0 min
Procedure, shortened: (§1)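 BV-2 murine microglia grown in high-glucose DMEM with 10% FBS. Treatments in FBS-free medium: test agonist 10 μM for 30 min, then LPS 5 μg/ml for 4 h; SR144528 10 μM given 15 min before agonist. DMSO ≤0.1% final. Medium spun 10 min at 1000×g; IL-1β, IL-6, IL-10 quantified by ELISA; three independent experiments in duplicate.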

[2] = target: Cannabinoid receptor 2 (Mus musculus) (UniProt P47936); experiment: Agonist activity at CB2R in LPS induced mouse BV2 cells assessed as IL-6 secretion at 10 uM preincubated for 30 mins followed by LPS stimulation for 4 hrs by ELISA (reference value: 764.7 +/-22.9%); assay type: cell-based; details: BV-2, filed as agonist, time 270.0 min; procedure, shortened: as §1
Cannabinoid receptor 1 = Cannabinoid receptor 1 (Homo sapiens, UniProt P21554); experiment: Agonist activity at human CB1R expressed in CHO cell membranes after 90 mins by [35S]GTPgammaS assay; assay type: functional, Membrane
Cannabinoid receptor 1, sequence (P21554 whole entry): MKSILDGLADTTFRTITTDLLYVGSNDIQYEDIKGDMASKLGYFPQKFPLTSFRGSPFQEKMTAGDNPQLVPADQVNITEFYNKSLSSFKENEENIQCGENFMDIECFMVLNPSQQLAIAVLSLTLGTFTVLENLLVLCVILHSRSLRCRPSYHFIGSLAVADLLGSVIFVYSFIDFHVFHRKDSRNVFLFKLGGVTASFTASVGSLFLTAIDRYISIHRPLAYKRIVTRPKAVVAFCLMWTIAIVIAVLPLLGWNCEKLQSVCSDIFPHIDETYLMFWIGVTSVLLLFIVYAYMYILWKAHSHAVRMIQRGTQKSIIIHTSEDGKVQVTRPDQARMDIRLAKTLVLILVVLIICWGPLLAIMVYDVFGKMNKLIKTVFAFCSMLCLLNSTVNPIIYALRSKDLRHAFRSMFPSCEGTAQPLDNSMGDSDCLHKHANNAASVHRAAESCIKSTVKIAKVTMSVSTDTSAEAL
Procedure, shortened: (§2)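 In-house CHO membranes expressing hCB1 or hCB2 (10 µg) in 50 mM Tris-HCl, 3 mM MgCl2, 0.2 mM EDTA, 100 mM NaCl, 0.5% fatty-acid-free BSA, pH 7.4, with 10 μM GDP and 0.1 nM [35S]GTPγS. Incubated 90 min at 30 °C; antagonist pre-incubated 30 min. Nonspecific binding with 10 μM GTPγS; bound label by filtration and counting; ≥3 experiments in triplicate.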

Cannabinoid receptor 2 [3] = target: T1, Cannabinoid receptor 2 (Homo sapiens, UniProt P34972); experiment: Agonist activity at human CB2R expressed in CHO cell membranes after 90 mins by [35S]GTPgammaS assay; assay type: functional, Membrane; procedure, shortened: as §2
T1 sequence (P34972 whole entry): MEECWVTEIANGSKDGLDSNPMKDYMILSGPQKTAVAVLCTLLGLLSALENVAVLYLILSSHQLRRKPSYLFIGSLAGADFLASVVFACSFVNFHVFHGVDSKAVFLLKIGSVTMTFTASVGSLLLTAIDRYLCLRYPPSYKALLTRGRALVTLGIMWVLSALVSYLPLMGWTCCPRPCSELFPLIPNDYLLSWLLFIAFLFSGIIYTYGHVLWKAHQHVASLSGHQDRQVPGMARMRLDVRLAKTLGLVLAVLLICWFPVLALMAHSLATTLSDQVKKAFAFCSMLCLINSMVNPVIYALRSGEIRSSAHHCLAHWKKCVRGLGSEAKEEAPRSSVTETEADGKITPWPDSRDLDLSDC

[4] = target: Cannabinoid receptor 2 (Mus musculus) (UniProt P47936); experiment: Agonist activity at CB2R in LPS induced mouse BV2 cells assessed as increase in IL-10 secretion at 10 uM preincubated for 30 mins followed by LPS stimulation for 4 hrs by ELISA; assay type: cell-based; details: BV-2, filed as agonist, time 270.0 min; procedure, shortened: as §1
[5] = target: Cannabinoid receptor 1 (Rattus norvegicus) (UniProt P20272); experiment: Agonist activity at CB1R in Sprague-Dawley rat hippocampal synaptosomes assessed as inhibition of 4-AP evoked glutamate release at 10 uM preincubated for 8 mins followed by 4-AP addition in presence of 1 to 3 uM CB1R antagonist, SR141716A by HPLC analysis; assay type: subcellular; details: Hippocampus
Cannabinoid receptor 1 (Rattus norvegicus), sequence (P20272 whole entry, the tested form may be a part): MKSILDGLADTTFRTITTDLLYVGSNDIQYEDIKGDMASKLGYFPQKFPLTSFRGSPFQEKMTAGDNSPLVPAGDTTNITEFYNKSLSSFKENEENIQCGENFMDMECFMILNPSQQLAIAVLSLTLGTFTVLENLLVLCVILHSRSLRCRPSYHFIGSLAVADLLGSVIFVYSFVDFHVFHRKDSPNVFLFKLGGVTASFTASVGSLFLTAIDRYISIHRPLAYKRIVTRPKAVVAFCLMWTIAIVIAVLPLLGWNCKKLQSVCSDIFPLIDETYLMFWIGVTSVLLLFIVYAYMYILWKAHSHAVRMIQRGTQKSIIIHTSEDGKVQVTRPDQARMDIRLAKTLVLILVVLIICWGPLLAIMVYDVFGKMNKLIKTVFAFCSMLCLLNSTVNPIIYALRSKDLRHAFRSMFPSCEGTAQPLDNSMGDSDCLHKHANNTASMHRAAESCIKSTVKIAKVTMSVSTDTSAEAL
Procedure, shortened: (§3)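 Rat (male Sprague Dawley, 200-250 g) hippocampal synaptosomes from Percoll gradient, superfused at 37 °C (0.5 ml/min); 4-AP 600 μM for 2 min. Compounds and antagonists (SR141716A, SR144528, 1 μM) added 8 min before 4-AP and kept during it; basal effects tested by 2-min exposure alone. Endogenous glutamate by HPLC as pmol/mg protein; overflow = stimulated minus basal in control chambers; n = 3–9, triplicate.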

[6] = target: Cannabinoid receptor 1 (Rattus norvegicus) (UniProt P20272); experiment: Agonist activity at CB1R in Sprague-Dawley rat hippocampal synaptosomes assessed as inhibition of 4-AP evoked glutamate release at 10 uM preincubated for 8 mins followed by 4-AP addition in presence of 1 uM CB2R antagonist, SR144528 by HPLC analysis; assay type: subcellular; details: Hippocampus, filed as agonist; procedure, shortened: as §3
Mus musculus [7] = experiment: (§4) Antinociceptive activity in orally dosed CD-1 albino mouse model of oxaliplatin-induced neuropathic pain assessed as decrease in pain-related behaviour treated on day 15 post oxaliplatin treatment and measured after 15 to 75 mins post dose by cold plate test; assay type: functional, organism-based; details: dose 5-50 mg/kg, time 15-75 min
Procedure, shortened: (§5)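 Male CD-1 mice (22-25 g) given oxaliplatin 2.4 mg/kg i.p. in 5% glucose on days 1-2, 5-9, 12-14; tested day 15. Compound in 1% carboxymethylcellulose orally at 5, 10, 20, 50 mg/kg. Cold plate licking latency at 15, 30, 45, 60, 75 min post dose. Selective CB1R and CB2R antagonists co-tested. 16 mice per treatment across 2 sessions; one-way ANOVA with Bonferroni.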

Mus musculus [8] = experiment: as §4, with “in” for “in orally dosed”, “behaviour at 10 mg/kg, po pretreated with CB2R antagonist, SR144528 for 15 mins before compound addition” for “behaviour”; assay type: functional, organism-based; details: time 15-75 min; procedure, shortened: as §5
Mus musculus [9] = experiment: Antiinflammatory activity in MOG (35 to 55 residues)/pertussis toxin-induced experimental autoimmune encephalomyelitis C57BL/6J mouse model assessed as reduction in clinical scores at 10 mg/kg, ip dosed once daily for 20 days starting from day 10 to 16 post immunization and measured from 10 to 19 days post treatment; assay type: functional; details: time 10-19 day
Procedure, shortened: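 Active EAE in mice: 200 µg MOG35-55 in CFA (4 mg/ml M. tuberculosis) s.c. at hips and tail root, plus pertussis toxin 300 ng i.p. after immunization and 48 h later. Daily i.p. dosing (DMSO vehicle) for 20 days from each mouse's onset (day 10–16); onset = day 1. Daily clinical score; multiple t-tests with Holm-Sidak.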

Homo sapiens = species: Homo sapiens; experiment: Selectivity index, ratio of Ki for human CB1R expressed in CHO cell membranes to Ki for human CB2R expressed in CHO cell membranes; assay type: cell-based
Cannabinoid receptor 2 [10] = target: T1, Cannabinoid receptor 2; experiment: Non-competitive antagonist activity at human CB2R expressed in CHO cell membranes assessed as N-cycloheptyl-1,2-dihydro-1-(4-fluorobenzyl)-6-methyl-2-oxo-5-phenyl-pyridine-3-carboxamide Emax at 100 nM preincubated with compound for 30 mins followed by GTPgammaS addition and measured after 90 mins by [35S]GTPgammaS assay (reference value: -49.9%); assay type: functional; details: Membrane, filed as antagonist, time 120.0 min
Procedure, shortened: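 hCB2 membranes from stably transfected CHO cells (10 µg) pre-incubated 30 min with antagonist, then an inverse-agonist concentration series added. Buffer: 50 mM Tris-HCl, 3 mM MgCl2, 0.2 mM EDTA, 100 mM NaCl, 0.5% fatty-acid-free BSA, pH 7.4, with 10 µM GDP and 0.1 nM [35S]GTPγS. Incubated 90 min at 30 °C, then filtered. Non-specific binding measured with 10 µM GTPγS. Emax given with 95% CI; at least 3 experiments, each in triplicate.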

Cannabinoid receptor 2 [11] = target: T1, Cannabinoid receptor 2; experiment: (§6) Competitive antagonist activity at human CB2R expressed in CHO cell membranes assessed as rightward shift of N-cycloheptyl-1,2-dihydro-5-bromo-1-(4-fluoro benzyl)-6-methyl-2-oxo-pyridine-3-carboxamide-induced GTPgammaS binding by measuring fold change in N-cycloheptyl-1,2-dihydro-5-bromo-1-(4-fluoro benzyl)-6-methyl-2-oxo-pyridine-3-carboxamide EC50 at 100 nM preincubated with compound for 30 mins followed by GTPgammaS addition and measured after 90 mins by [35S]GTPgammaS assay; assay type: functional; details: Membrane, time 120.0 min
Cannabinoid receptor 2 [12] = target: T1, Cannabinoid receptor 2; experiment: as §6, with “300” for “100”; assay type: functional; details: Membrane, time 120.0 min
Procedure, shortened: (§7)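 hCB2 CHO membranes in GTPγS buffer (10 μM GDP, 0.1 nM [35S]GTPγS, pH 7.4) pre-incubated 30 min with antagonist at 300 nM or 1 µM, then agonist or inverse agonist concentration series, 90 min at 30 °C. EC50 and Emax reported with 95% CI; Schild analysis; controls CP55,940 100 nM and AM630 1 μM; ≥3 experiments in triplicate.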

Cannabinoid receptor 2 [13] = target: T1, Cannabinoid receptor 2; experiment: as §6, with “1000” for “100”; assay type: functional; details: Membrane, time 120.0 min; procedure, shortened: as §7

Cannabinoid receptor 2 (Mus musculus), sequence (P47936 whole entry): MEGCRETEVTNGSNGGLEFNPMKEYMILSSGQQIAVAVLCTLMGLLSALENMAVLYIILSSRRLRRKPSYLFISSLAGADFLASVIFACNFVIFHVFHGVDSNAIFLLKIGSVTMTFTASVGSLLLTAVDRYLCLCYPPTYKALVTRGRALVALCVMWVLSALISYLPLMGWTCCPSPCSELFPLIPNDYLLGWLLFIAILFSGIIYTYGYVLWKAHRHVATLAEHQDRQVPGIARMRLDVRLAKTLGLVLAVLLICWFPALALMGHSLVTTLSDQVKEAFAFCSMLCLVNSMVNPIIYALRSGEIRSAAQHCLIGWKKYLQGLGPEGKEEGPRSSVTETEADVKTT

SMILES | Activity [1] [%] | Activity [2] [%] | EC50 (Cannabinoid receptor 1) [nM] | EC50 (Cannabinoid receptor 2 [3]) [nM] | Activity [4] [%] | Activity [5] | Activity [6] | Activity (Mus musculus [7]) | Activity (Mus musculus [8]) | inhibition in vivo at 10 mg/kg (Mus musculus [9]) [%] | Ratio Ki (Homo sapiens) | Emax (Cannabinoid receptor 2 [10]) [%] | fold change (FC) (Cannabinoid receptor 2 [11]) | fold change (FC) (Cannabinoid receptor 2 [12]) | fold change (FC) (Cannabinoid receptor 2 [13])
Cc1c(Br)cc(C(=O)NC2CCCCCC2)c(=O)n1Cc1ccc(F)cc1 | 24.6 | 27.8 | 56.1 | 11.6 | 484 | inactive | Active | Dose-dependent effect | inactive | 50 | – | – | – | – | –
COc1ccc(-c2cc(C(=O)NC3CCCCCC3)c(=O)n(Cc3ccc(F)cc3)c2C)cc1 | – | – | – | – | – | – | – | – | – | – | 0.37 | -36.3 | 8 | 19 | 70
